Reference: ChEMBL document CHEMBL1140053, “Discovery of antimycobacterial spiro-piperidin-4-ones: an atom economic, stereoselective synthesis, and biological intervention” (J Med Chem, 2008)
Converted amounts (≈) assume the structure as drawn.

system: Mycobacterium tuberculosis; assay: Antimycobacterial activity against multidrug-resistant Mycobacterium tuberculosis by agar dilution method; format: functional
Method in brief: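 Clinical MDR isolate resistant to isoniazid, rifampicin, ethambutol and ofloxacin. Agar dilution in Middlebrook 7H11 agar with OADC, pH 7.40, NCCLS-like method, run in duplicate. MIC is the lowest concentration giving complete inhibition of growth.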

In order of falling MIC:
1. NNC(=O)c1ccncc1 [ISONIAZID]  45.6 µg/mL (≈ 332 µM)
2. CN1C/C(=C\c2cccc3ccccc23)C(=O)[C@]2(C1)[C@@H](c1cccc3ccccc13)[C@@H]1CCCN1[C@@]21C(=O)Nc2ccccc21 (racemic)  5.31 µg/mL (≈ 9 µM)
3. CN1C/C(=C\c2ccccc2Cl)C(=O)[C@]2(C1)[C@@H](c1ccccc1Cl)[C@H](c1ccccc1)N[C@@]21C(=O)Nc2ccccc21 (racemic)  5.27 µg/mL (≈ 8.86 µM)
4. CN1C/C(=C\c2ccco2)C(=O)[C@]2(C1)[C@@H](c1ccco1)CN(C)[C@@]21C(=O)Nc2ccccc21 (racemic)  3.52 µg/mL (≈ 7.94 µM)
5. CN1C/C(=C\c2cccs2)C(=O)[C@]2(C1)[C@@H](c1cccs1)CN(C)[C@@]21C(=O)Nc2ccccc21 (racemic)  3.28 µg/mL (≈ 6.9 µM)
6. CN1C/C(=C\c2ccc(F)cc2)C(=O)[C@]2(C1)[C@@H](c1ccc(F)cc1)[C@@H]1CCCN1[C@@]21C(=O)Nc2ccccc21 (racemic)  2.97 µg/mL (≈ 5.65 µM)
7. Cc1ccccc1/C=C1\CN(C)C[C@@]2(C1=O)[C@@H](c1ccccc1C)[C@H](c1ccccc1)N[C@@]21C(=O)Nc2ccccc21 (racemic)  2.82 µg/mL (≈ 5.09 µM)
8. COc1ccccc1/C=C1\CN(C)C[C@@]2(C1=O)[C@@H](c1ccccc1OC)[C@H](c1ccccc1)N[C@@]21C(=O)Nc2ccccc21 (racemic)  2.67 µg/mL (≈ 4.56 µM)
9. CN1C/C(=C\c2ccc(Cl)cc2Cl)C(=O)[C@]2(C1)[C@@H](c1ccc(Cl)cc1Cl)CN(C)[C@@]21C(=O)Nc2ccccc21 (racemic)  2.59 µg/mL (≈ 4.31 µM)
10. CN1C/C(=C\c2ccc(Cl)cc2Cl)C(=O)[C@]2(C1)[C@@H](c1ccc(Cl)cc1Cl)[C@H](c1ccccc1)N[C@@]21C(=O)Nc2ccccc21 (racemic)  2.35 µg/mL (≈ 3.54 µM)
11. CN1C/C(=C\c2cccc(F)c2)C(=O)[C@]2(C1)[C@@H](c1cccc(F)c1)CN(C)[C@@]21C(=O)Nc2ccccc21 (racemic)  1.56 µg/mL (≈ 3.12 µM)
12. CN1C/C(=C\c2ccccc2)C(=O)[C@]2(C1)[C@@H](c1ccccc1)[C@H](c1ccccc1)N[C@@]21C(=O)Nc2ccccc21 (racemic)  1.49 µg/mL (≈ 2.83 µM)
13. COc1ccccc1/C=C1\CN(C)C[C@@]2(C1=O)[C@@H](c1ccccc1OC)CN(C)[C@@]21C(=O)Nc2ccccc21 (racemic)  1.49 µg/mL (≈ 2.85 µM)
14. Cc1ccc(/C=C2\CN(C)C[C@@]3(C2=O)[C@@H](c2ccc(C)cc2)[C@H](c2ccccc2)N[C@@]32C(=O)Nc3ccccc32)cc1 (racemic)  1.41 µg/mL (≈ 2.55 µM)
15. COc1ccccc1/C=C1\CN(C)C[C@@]2(C1=O)[C@@H](c1ccccc1OC)[C@@H]1CCCN1[C@@]21C(=O)Nc2ccccc21 (racemic)  0.71 µg/mL (≈ 1.29 µM)
16. CN1C/C(=C\c2ccccc2Cl)C(=O)[C@]2(C1)[C@@H](c1ccccc1Cl)[C@@H]1CCCN1[C@@]21C(=O)Nc2ccccc21 (racemic)  0.71 µg/mL (≈ 1.27 µM)
17. COc1ccc(/C=C2\CN(C)C[C@@]3(C2=O)[C@@H](c2ccc(OC)cc2)[C@H](c2ccccc2)N[C@@]32C(=O)Nc3ccccc32)cc1 (racemic)  0.67 µg/mL (≈ 1.14 µM)
18. Cc1ccccc1/C=C1\CN(C)C[C@@]2(C1=O)[C@@H](c1ccccc1C)CN(C)[C@@]21C(=O)Nc2ccccc21 (racemic)  0.39 µg/mL (≈ 0.793 µM)
19. CN1C/C(=C\c2cccs2)C(=O)[C@]2(C1)[C@@H](c1cccs1)[C@@H]1CCCN1[C@@]21C(=O)Nc2ccccc21 (racemic)  0.38 µg/mL (≈ 0.757 µM)
20. COc1ccc(/C=C2\CN(C)C[C@@]3(C2=O)[C@@H](c2ccc(OC)cc2)CN(C)[C@@]32C(=O)Nc3ccccc32)cc1 (racemic)  0.36 µg/mL (≈ 0.688 µM)
21. CN1C/C(=C\c2ccc(F)cc2)C(=O)[C@]2(C1)[C@@H](c1ccc(F)cc1)[C@H](c1ccccc1)N[C@@]21C(=O)Nc2ccccc21 (racemic)  0.16 µg/mL (≈ 0.285 µM)
22. CN1C/C(=C\c2ccccc2Cl)C(=O)[C@]2(C1)[C@@H](c1ccccc1Cl)CN(C)[C@@]21C(=O)Nc2ccccc21 (racemic)  0.08 µg/mL (≈ 0.15 µM)
